In series [1] the target is Indoleamine 2,3-dioxygenase 1 (Homo sapiens, UniProt P14902). Kind of series: Inhibition of recombinant human IDO expressed in Escherichia coli assessed as reduction in kynurenine production at 200 uM using L-tryptophan as substrate after 3 hrs by methylene blue dye based assay. The method, boiled down:
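Reaction mix: 50 mM MES pH 6.5, 20 mM ascorbate, 2250 U/mL catalase, 10 μM methylene blue, 200 μM L-Trp, 100 nM recombinant IDO, 200 μM compound or DMSO. Incubated 37 °C for 3 h; kynurenine colour read at 321 nm.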

In series [2] the target is Voltage-gated inwardly rectifying potassium channel KCNH2 (Homo sapiens, UniProt Q12809). Kind of series: Inhibition of human ERG at 30 uM by manual patch clamp method. The method, boiled down:
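Manual patch clamp on hERG channel, tested up to 30 μM.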

Series [3] has as its system Mus musculus. Kind of series: Toxicity in C57BL/6J mouse assessed as injury at 50 mg/kg administered once in every 3 hrs for 24 hrs. It is filed as organism-based. The note with it: in vivo. The method in brief: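 Mice dosed 50 mg/kg every 3 h for 24 h and examined for injury.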
The subject of series [4] is Mus musculus. Kind of series: Protection against TNFalpha-induced thymus damage in C57BL/6J mouse assessed as reduction in immune cell infiltration at 0.3 to 3 mg/kg, ip pretreated for 17 mins followed by TNFalpha injection and subsequent compound treatment once in every 12 hrs measured 24 hrs post TNFalpha injection by hematoxylin and eosin staining based assay. It is filed as functional, organism-based. The method, boiled down:
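Mice given mTNFα IV; compound 0.3, 1, 3 mg/kg IP 17 min before and every 12 h. Killed 24 h post-TNFα. Organs fixed 24 h in 10% neutral buffered formalin, paraffin-embedded, 5-μm sections, H&E stained; ×200, at least three mice each.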

For series [5], the system named is Mus musculus. In words: Protection against TNFalpha-induced multiorgan damage in C57BL/6J mouse assessed as serum amylase level at 0.3 to 3 mg/kg, ip pretreated for 17 mins followed by TNFalpha injection and subsequent compound treatment once in every 12 hrs measured 24 hrs post TNFalpha injection. It is filed as functional, organism-based. The method, boiled down:
(§1)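 C57BL/6 mice given 4 μg mTNFα (~0.18 mg/kg) IV. Compound 0.3, 1, 3 mg/kg IP 17 min before and then every 12 h; vehicle controls. Blood taken 12 h and 24 h after TNFα. Assays: IL-6 and IL-1β; serum LDH, CK, AST, creatinine, BUN, amylase.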

The subject of series [6] is Mus musculus. In words: Protection against TNFalpha-induced mortality in ip dosed C57BL/6J mouse assessed as increase in survival rate administered as single dose 17 mins before TNFalpha injection measured every 30 mins up to 60 hrs post TNFalpha injection. The class given is functional, organism-based. The method, boiled down: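 C57BL/6 mice, 6-8 weeks, ~20 g, randomized (n = 6~10). Given 5.5 μg mTNFα (~0.25 mg/kg) IV in endotoxin-free PBS, 0.2 mL. Compound IP 17 min before TNFα: either once at 6 mg/kg or […], 1, 3 mg/kg then every 12 h; vehicle controls. Survival checked every 30 min to 60 h.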

In series [7] the test system is Mus musculus. Kind of series: Protection against TNFalpha-induced multiorgan damage in C57BL/6J mouse assessed as serum CK-MB level at 0.3 to 3 mg/kg, ip pretreated for 17 mins followed by TNFalpha injection and subsequent compound treatment once in every 12 hrs measured 24 hrs post TNFalpha injection. The class given is functional, organism-based. The method, boiled down: as §1

Series [8] can be described thus: Apparent permeability from apical to basolateral side in MDCK cells harboring MDR1. The class given is ADME, cell-based, Canis lupus familiaris. The note with it: dog. The method in brief:
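Permeability measured in MDCK-MDR1 cell monolayers in both directions, apical-to-basolateral and basolateral-to-apical; efflux ratio derived from the two Papp values.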

Calls of active or inactive are those of the source. The calls are words filed in the database; no cut-off is given here.

Chain of Voltage-gated inwardly rectifying potassium channel KCNH2 (Q12809 whole entry): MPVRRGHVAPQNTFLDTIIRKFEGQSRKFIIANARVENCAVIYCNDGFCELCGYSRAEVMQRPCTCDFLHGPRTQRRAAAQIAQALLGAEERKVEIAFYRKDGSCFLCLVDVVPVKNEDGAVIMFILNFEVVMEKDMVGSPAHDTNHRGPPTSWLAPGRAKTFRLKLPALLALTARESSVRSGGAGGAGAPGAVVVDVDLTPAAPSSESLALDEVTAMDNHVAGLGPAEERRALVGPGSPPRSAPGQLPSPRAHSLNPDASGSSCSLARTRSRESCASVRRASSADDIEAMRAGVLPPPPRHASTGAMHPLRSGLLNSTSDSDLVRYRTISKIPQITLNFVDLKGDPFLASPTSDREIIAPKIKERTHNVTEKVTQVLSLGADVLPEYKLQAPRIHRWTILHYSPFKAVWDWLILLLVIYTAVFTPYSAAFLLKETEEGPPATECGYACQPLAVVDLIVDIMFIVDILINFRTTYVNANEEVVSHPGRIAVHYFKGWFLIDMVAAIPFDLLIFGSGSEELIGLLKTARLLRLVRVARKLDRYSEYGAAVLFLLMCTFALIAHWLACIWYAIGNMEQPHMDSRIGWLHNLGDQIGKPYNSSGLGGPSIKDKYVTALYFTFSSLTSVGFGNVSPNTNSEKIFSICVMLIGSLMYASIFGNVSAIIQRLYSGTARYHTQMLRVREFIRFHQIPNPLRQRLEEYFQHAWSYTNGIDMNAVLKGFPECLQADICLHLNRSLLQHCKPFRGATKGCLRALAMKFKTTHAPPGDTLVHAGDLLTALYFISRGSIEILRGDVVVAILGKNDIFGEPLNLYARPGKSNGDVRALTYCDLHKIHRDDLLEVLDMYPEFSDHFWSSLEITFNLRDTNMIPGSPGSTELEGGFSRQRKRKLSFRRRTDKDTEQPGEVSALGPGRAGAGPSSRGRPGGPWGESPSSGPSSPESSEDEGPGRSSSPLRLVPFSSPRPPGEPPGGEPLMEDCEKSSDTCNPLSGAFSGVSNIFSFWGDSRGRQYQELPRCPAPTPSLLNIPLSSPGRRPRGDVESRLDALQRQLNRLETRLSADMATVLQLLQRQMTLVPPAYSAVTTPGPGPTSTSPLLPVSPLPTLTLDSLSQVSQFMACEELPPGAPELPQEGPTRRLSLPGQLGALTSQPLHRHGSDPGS
Chain of Indoleamine 2,3-dioxygenase 1 (P14902 whole entry): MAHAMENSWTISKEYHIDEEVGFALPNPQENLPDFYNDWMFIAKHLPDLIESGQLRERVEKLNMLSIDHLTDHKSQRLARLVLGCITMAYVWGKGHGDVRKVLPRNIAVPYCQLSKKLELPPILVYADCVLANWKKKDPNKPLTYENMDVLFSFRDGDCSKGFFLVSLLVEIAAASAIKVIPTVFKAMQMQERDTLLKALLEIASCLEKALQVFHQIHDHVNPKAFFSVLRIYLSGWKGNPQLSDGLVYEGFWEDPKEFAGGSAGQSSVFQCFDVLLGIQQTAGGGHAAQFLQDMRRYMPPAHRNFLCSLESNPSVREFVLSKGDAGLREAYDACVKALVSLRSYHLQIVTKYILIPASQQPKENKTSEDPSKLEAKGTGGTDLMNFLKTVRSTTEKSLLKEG

For `CCC(C)(C)C(=O)N(O)Cc1ccccc1`, the “inhibition (INH)” value in series [1] and in series [2] was “Not Active” in each case. The results for the Activity entry in series [3] and in series [6] were “Non-Toxic” and “Dose-dependent effect”, respectively. In addition, the result in series [4], in series [5] and in series [7] was Active. Moreover, the Papp A→B in series [8] is greater than 30 ×10⁻⁶ cm/s.

The values are drawn from ChEMBL document CHEMBL3992509, “Discovery of a Highly Potent, Selective, and Metabolically Stable Inhibitor of Receptor-Interacting Protein 1 (RIP1) for the Treatment of Systemic Inflammatory Response Syndrome” (J Med Chem, 2017).
